PREPL inh: PREPL enzyme inhibitors, primary screen, biochemical, fluorescence polarization | Prolyl endopeptidase-like (Homo sapiens), Q4J6C6 | recombinant PREPL, fluorescence polarization activity-based probe | inhibition, % at 5.96 µM | actives 0.68% (n = 320,000); in the data active = inhibition above about 43%;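 note: 0% = enzyme with DMSO and 100% = wells lacking enzyme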
MEKK3 PB1 HTS: modulators of MEKK3-MEK5 PB1 binding, primary screen, biochemical, wildtype MEKK3, multiplex bead flow cytometry, Alexa488-MEK5; Mitogen-activated protein kinase kinase kinase 3 (Homo sapiens), Q99759; bead-based flow cytometry, Alexa488-MEK5 binding to MEKK3; actives lie on both sides; 0 = blocked by unlabeled MEK5, 100 = vehicle; actives 1.4% (n = 290,000); binding response (% of control), % at 10 µM;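 active = binding response more than 3 SD above or below the average of its plate-row segment, actives on both sides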;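 note: Alexa488 bead fluorescence after subtracting the streptavidin-only scavenger bead signal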
Target sequence (Q99759 whole entry, looked up): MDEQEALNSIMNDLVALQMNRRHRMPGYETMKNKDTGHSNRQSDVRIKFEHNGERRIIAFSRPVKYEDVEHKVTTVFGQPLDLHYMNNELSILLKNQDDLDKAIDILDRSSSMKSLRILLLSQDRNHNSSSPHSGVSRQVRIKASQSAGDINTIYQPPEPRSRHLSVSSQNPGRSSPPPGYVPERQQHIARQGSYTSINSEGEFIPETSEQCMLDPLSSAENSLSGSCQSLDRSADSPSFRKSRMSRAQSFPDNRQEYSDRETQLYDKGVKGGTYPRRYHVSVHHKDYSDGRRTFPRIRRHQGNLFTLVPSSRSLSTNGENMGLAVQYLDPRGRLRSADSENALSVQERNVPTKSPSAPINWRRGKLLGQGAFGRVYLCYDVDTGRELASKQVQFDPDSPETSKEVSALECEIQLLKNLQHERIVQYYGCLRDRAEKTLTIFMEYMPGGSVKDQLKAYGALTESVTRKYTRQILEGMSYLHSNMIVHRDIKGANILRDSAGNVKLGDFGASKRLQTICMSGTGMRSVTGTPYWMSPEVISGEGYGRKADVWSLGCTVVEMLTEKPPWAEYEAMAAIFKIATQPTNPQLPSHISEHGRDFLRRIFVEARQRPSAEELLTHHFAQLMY
UBC13 polyUb: UBC13 polyubiquitin chain formation inhibitors, primary screen, biochemical, TR-FRET, uHTS. inhibition, % at 20 µM. actives 0.47% (n = 330,000); in the data active = inhibition above about 45%, passing the limit was not always enough
Target sequence (P61088 whole entry, looked up): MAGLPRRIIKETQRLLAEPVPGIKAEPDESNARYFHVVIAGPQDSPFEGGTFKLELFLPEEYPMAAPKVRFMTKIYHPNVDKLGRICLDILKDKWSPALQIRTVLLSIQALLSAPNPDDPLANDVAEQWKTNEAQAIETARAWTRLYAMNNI
Apaf-1 inh: inhibitors of human Apaf-1 apoptosome, primary screen, biochemical, DEVD-Rh110 fluorescence, uHTS; reconstituted apoptosome caspase-3 activity; inhibition, % at 20 µM; Apoptotic protease-activating factor 1 (Homo sapiens), O14727; actives 0.71% (n = 330,000); active = inhibition of at least 40% at 20 µM;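 note: plate controls were DMSO wells for no effect and DEVD-CHO caspase inhibitor wells for full effect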
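Medium: Hepes buffer, pH 7.5 / System: biochemical Apaf-1 apoptosome reconstitution / Measured by: Rh110 fluorescence, excitation 480 nm, emission 540 nm / Times: compound with Apaf-1, dATP, procaspase-3 30 min, then 50 min reaction, room temperature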
MEKK2mut PB1 HTS: MEK5 binding signal on mutant MEKK2 PB1, primary screen, biochemical, multiplex bead flow cytometry, Alexa488-MEK5 | Alexa488-MEK5 binding to MEKK2 mutant | percent response, % at 10 µM | actives 0.35% (n = 290,000) | AID 1530, 2009; in the data active = percent response above about 24%, passing the limit was not always enough
MEKK2wt PB1 HTS: modulators of MEK5 binding to wildtype MEKK2, primary screen, biochemical, multiplex bead flow cytometry, Alexa488-MEK5 | AID 1531, 2009 | Alexa488-MEK5 binding to MEKK2 WT; actives lie on both sides | actives 1.1% (n = 290,000) | binding response (% of control), % at 10 µM | Mitogen-activated protein kinase kinase kinase 2 (Homo sapiens), Q9Y2U5; in the data active = binding response below about 67% or above about 130%
MEKK2wt confirm: modulators of MEK5 binding to wildtype MEKK2, confirmation, biochemical, single concentration, multiplex bead flow cytometry | shares compounds with MEKK3 PB1 HTS | Alexa488-MEK5 binding to MEKK2 WT; actives lie on both sides | binding response (% of control), % at 10 µM | actives 2.4% (n = 5,900); in the data active = binding response below about 16% or above about 210%; inactive = in between
MEKK2mut confirm: mutant MEKK2 PB1-MEK5 binding signal retest – biochemical, single concentration, multiplex bead flow cytometry, confirmation; shares compounds with MEKK3 PB1 HTS; Alexa488-MEK5 binding to MEKK2 mutant; percent response, % at 10 µM; actives 2% (n = 5,900); in the data active = percent response mostly above about 71%, no sharp cut-off; inactive = mostly below about 38%;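 note: higher means compound restores mutant binding toward wildtype level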
MEKK3 confirm: MEKK3 wild-type PB1 binding to MEK5, inhibitors, confirmation, biochemical, bead multiplex flow cytometry, single concentration, wildtype | shares compounds with MEKK3 PB1 HTS | binding response (% of control), % at 10 µM | actives 1.8% (n = 5,900) | Alexa488-MEK5 binding to MEKK3; stronger effect = lower value;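 active = binding response below 72% of control, or above a set upper limit, though filed actives all read lower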;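 note: 100% = DMSO only wells and 0% = binding blocked by excess unlabeled MEK5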
* = called active by the depositor; ? = inconclusive; . = no result shown; [ ] = another dose, or the depositor's remark. Hits are enriched below; roughly 3.1% of the tested compounds scored in any of these assays.

SMILES | PREPL inh | MEKK3 PB1 HTS | UBC13 polyUb | Apaf-1 inh | MEKK2mut PB1 HTS | MEKK2wt PB1 HTS | MEKK2wt confirm | MEKK2mut confirm | MEKK3 confirm
CCc1cccc2c(N=O)c(O)[nH]c12 | 12.9 | 136.0* | -0.1 | -2.0 | 0.0 | 110.0 | 108.0 | 8.0 | 105.0
O=C(CSc1nnc(CNc2ccc(F)cc2)o1)OC1CCCCC1 | 13.8 | 2.0*[inhibitor] | 6.8 | 10.5 | -16.0 | 2.0*[inhibitor] | 95.0 | -3.0 | 99.0
COc1cc(OC)cc(-c2c(-c3cccs3)c3cc(-c4ccc5c(c4)OCCO5)ccc3n2C)c1 | 4.8 | . | ? | 4.9 | . | . | . | . | .
Cc1ccc2nc(C)cc(N/N=C/c3cccc(O)c3)c2c1 | 23.9 | 103.0 | 6.4 | 11.8 | 5.0 | 104.0 | . | . | .
Cn1c(=NC(=O)COc2ccccc2)sc2ccccc21 | -2.9 | 74.0*[inhibitor] | 0.2 | 7.8 | -3.0 | 85.0 | 98.0 | 2.0 | 99.0
O=[N+]([O-])c1cccc(-c2cc3cccc[n+]3cc2-c2cccc([N+](=O)[O-])c2)c1 | 25.3 | 101.0 | -5.7 | -18.9 | 4.0 | 102.0 | . | . | .
COc1ccc(C2CC(c3cccs3)=NN2S(C)(=O)=O)cc1OC (centres undefined) | 3.0 | 80.0 | -1.2 | -13.4 | 70.0* | . | 100.0 | 5.0 | 99.0
Cc1cccc(C(=O)NCC(=O)NCC2COc3ccccc3O2)c1 (centres undefined) | -2.8 | . | -4.8 | 0.8 | . | . | . | . | .
CC1CCCC/C1=N\NC(=S)Nc1cccnc1 (centres undefined) | 6.4 | 4.0*[inhibitor] | 5.5 | -6.1 | -45.0 | 6.0*[inhibitor] | 107.0 | 10.0 | 101.0
Nn1c(SCC(=O)Nc2ccccc2Oc2ccccc2)nnc1C1CC1 | . | . | 1.2 | 3.0 | . | . | . | . | .
CCN1C(=O)C2(C(C(=O)c3cc4ccccc4o3)=C(O)C(=O)N2CCCN2CCOCC2)c2ccccc21 (centres undefined) | 5.4 | 98.0 | -54.7 | -11.5 | 2.0 | 98.0 | . | . | .
CCN1C(=O)c2cccc3c(S(=O)(=O)NCCCN4CCOCC4)ccc1c23 | 4.6 | 125.0* | 0.3 | 4.6 | 6.0 | 124.0 | 105.0 | 5.0 | 106.0
Cc1nc(SCC(=O)NC(C)(C#N)C2CC2)c2c(-c3cccs3)csc2n1 (centres undefined) | 3.2 | 94.0 | 5.4 | 13.8 | -3.0 | 96.0 | . | . | .
O=C(NNC(=O)c1ccc(NC(=O)c2ccccc2)cc1)c1ccccc1 | -0.8 | 99.0 | 1.8 | -0.6 | -2.0 | 94.0 | . | . | .
CCCn1c(SCC(=O)NC(=O)Nc2ccc(C)cc2C)n[nH]c1=O | 10.6 | 0.0*[inhibitor] | 7.1 | 4.2 | -18.0 | -5.0*[inhibitor] | 111.0 | 5.0 | 114.0
Cc1ccc2[nH]c3c(N4CCOCC4)ncnc3c2c1 | 12.5 | 91.0 | 6.5 | 2.9 | 2.0 | 99.0 | . | . | .
CCOC(=O)C1=C(CC)OC(N)=C(C#N)C1c1ccc(OC)c(C)c1OC (centres undefined) | 12.2 | 2.0*[inhibitor] | 1.2 | 10.9 | -13.0 | 2.0*[inhibitor] | 95.0 | -2.0 | 99.0
O=C(CSc1ccc2nnc(-c3ccc(F)cc3)n2n1)N1CCCc2ccccc21 | 7.7 | 134.0* | -9.1 | 17.2 | 0.0 | 102.0 | 101.0 | 5.0 | 104.0
COC(=O)CS(=O)(=O)c1cccc2cccnc12 | 15.4 | 3.0*[inhibitor] | -25.1 | -8.2 | -60.0 | 4.0*[inhibitor] | 90.0 | -7.0 | 92.0
CCOc1ccc(N(CC(=O)Nc2cccc(Cl)c2)S(=O)(=O)c2c(C)noc2C)cc1 | -25.8 | 107.0 | 7.9 | 3.5 | 10.0 | 155.0* | 98.0 | -2.0 | 101.0
O=C(N/C(=C\c1cccs1)C(=O)N1CCOCC1)c1ccco1 | -3.4 | 100.0 | -9.1 | -2.0 | -3.0 | 96.0 | . | . | .
CC1CC(C)CN(CC(O)COc2ccc3c(c2)CCC3)C1 (centres undefined) | 11.9 | 152.0* | -16.1 | 12.5 | 1.0 | 110.0 | 97.0 | -3.0 | 98.0
CC(C)CCNC(=O)COc1ccc2c(c1)C(=O)CC(C)(C)O2 | 3.0 | 99.0 | 14.3 | 0.2 | -3.0 | 98.0 | . | . | .
Cc1nn(C)c(C)c1NC(=O)COc1ccc(Cl)cc1Br | 21.0 | . | -5.0 | 17.9 | . | . | . | . | .
Cc1cc(C)c2sc(N(CCCN(C)C)C(=O)COc3ccc(Cl)cc3)nc2c1 | -47.5 | 113.0 | 36.9 | 17.4 | 55.0* | 246.0* | 192.0 | 50.0 | 104.0
SMILES | PREPL inh | MEKK3 PB1 HTS | UBC13 polyUb | Apaf-1 inh | MEKK2mut PB1 HTS | MEKK2wt PB1 HTS | MEKK2wt confirm | MEKK2mut confirm | MEKK3 confirm
O=C(/C=C/c1cccc([N+](=O)[O-])c1)NCCSCc1ccc(Cl)cc1Cl | 9.5 | 130.0* | 3.7 | -3.3 | 1.0 | 113.0 | 121.0 | 5.0 | 101.0
CSc1cccc(NC(=O)C2CCN(C(=O)c3ccccc3C)CC2)c1 | -2.7 | 151.0* | 8.8 | -3.0 | 1.0 | 108.0 | 96.0 | -12.0 | 96.0
CCOC(=O)c1ccccc1NC(=O)c1c(O)c2ccccc2n(CC)c1=O | -7.0 | 106.0 | 17.1 | 9.3 | 12.0 | 110.0 | . | . | .
COc1cccc(C(=O)NCc2ccc3[nH]c(C)cc3c2)c1 | 2.4 | 61.0*[inhibitor] | -0.9 | -2.8 | -6.0 | -6.0* | 77.0 | -7.0 | 77.0
CCC(CO)Oc1cc(NC(=O)Cc2ccccc2)c2ncn(C(C)C)c2c1 (centres undefined) | 8.8 | . | 8.3 | 4.1 | . | . | . | . | .
CC(C)(C)C(=O)[C@@H]1[C@@H]2C(=O)N(Cc3ccccc3)C(=O)[C@@H]2[C@H]2c3ccccc3C=CN12 | . | 101.0 | . | . | 2.0 | 113.0 | . | . | .
CCC(C)(C)NC(=O)c1cc([N+](=O)[O-])ccc1N1CCOCC1 | 2.8 | 157.0* | -6.5 | 5.7 | 1.0 | 113.0 | 100.0 | -7.0 | 100.0
COc1ccccc1-c1ccc(NC2CCCCC2)nn1 | 0.2 | 81.0*[inhibitor] | 11.6 | 7.3 | -8.0 | 83.0 | 103.0 | 3.0 | 103.0
CCN(CC)CCCN(C(=O)c1ccccc1C)c1nc(-c2ccc(OC)cc2)cs1 | -17.8 | 107.0 | 7.9 | 17.6 | 20.0 | 145.0* | 142.0 | 24.0 | 109.0

Screens: PubChem BioAssay, several laboratories
